This is a sample that favours compounds with a hit; in the whole collection about 2.3% have one here.
TRPC6 inh: inhibitors of mouse TRPC6 channel. actives 1.1% (n = 310,000). HEK293-TRPC6, membrane potential dye, ACh-evoked depolarization; active compounds read low. Q61143. B-score at 10 µM;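 active = B-score under library mean minus 3 SD, initial fluorescence not abnormally high, positive integrated signal ratio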;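 also: B-score derived from integrated fluorescence ratio over the kinetic read; more negative B-score means stronger inhibition of depolarization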
Target sequence (Q61143 whole entry, looked up): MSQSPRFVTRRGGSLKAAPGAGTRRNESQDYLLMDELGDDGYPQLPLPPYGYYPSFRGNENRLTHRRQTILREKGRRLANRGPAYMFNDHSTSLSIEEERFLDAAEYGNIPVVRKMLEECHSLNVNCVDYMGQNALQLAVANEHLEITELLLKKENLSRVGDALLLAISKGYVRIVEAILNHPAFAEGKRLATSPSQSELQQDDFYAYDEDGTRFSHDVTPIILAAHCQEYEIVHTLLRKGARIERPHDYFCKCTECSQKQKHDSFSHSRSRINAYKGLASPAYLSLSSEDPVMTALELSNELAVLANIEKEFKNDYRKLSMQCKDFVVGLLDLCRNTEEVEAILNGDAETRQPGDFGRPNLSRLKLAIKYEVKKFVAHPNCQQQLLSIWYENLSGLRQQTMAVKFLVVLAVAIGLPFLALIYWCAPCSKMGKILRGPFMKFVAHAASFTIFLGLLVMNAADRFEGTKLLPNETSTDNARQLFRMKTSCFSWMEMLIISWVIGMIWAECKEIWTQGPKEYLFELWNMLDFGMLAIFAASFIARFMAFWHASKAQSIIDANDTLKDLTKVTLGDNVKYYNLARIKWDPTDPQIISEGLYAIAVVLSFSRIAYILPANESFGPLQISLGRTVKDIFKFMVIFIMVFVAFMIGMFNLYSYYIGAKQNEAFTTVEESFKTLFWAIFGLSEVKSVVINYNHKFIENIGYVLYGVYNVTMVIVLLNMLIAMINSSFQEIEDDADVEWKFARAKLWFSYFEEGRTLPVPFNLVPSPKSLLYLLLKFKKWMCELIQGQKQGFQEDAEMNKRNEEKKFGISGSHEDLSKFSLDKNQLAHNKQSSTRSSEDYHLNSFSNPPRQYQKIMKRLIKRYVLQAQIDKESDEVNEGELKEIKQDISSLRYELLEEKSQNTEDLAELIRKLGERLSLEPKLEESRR
TRPC6 activator: activates the mouse TRPC6 cation channel; B-score at 10 µM; actives 0.13% (n = 310,000); HEK293-TRPC6 membrane potential dye fluorescence; active compounds read high;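 active = B-score of the integrated fluorescence ratio above library mean plus 3 SD, and starting fluorescence ratio within library mean plus 5 SD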;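 also: higher score means more depolarization so channel activation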
TRPC4 PAM: TRPC4 (mouse) allosteric potentiation; HEK293 TRPC4beta/mu-opioid, DAMGO EC20, Fluo-4 Ca2+ flux; active compounds read high; B-score at 10 µM; Q9QUQ5; actives 0.42% (n = 310,000);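 active = B-score of calcium response area above 5 SD of library B-scores, with initial fluorescence ratio within 5 SD of library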;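 also: B-score of integrated fluorescence ratio over time as area under calcium response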
TRPC4 inh: inhibitors of mouse TRPC4 channel; HEK293 TRPC4beta/mu-opioid, DAMGO-evoked Fluo4 calcium flux; active compounds read low; B-score at 10 µM; actives 0.39% (n = 300,000); AID 2247;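 active = B-score over 3 SD under the library average, no early fluorescence shift, positive overall ratio signal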
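Assay system: Stable TRPC4beta/mu-opioid receptor HEK293 cells | Reagent: DAMGO in two steps, submaximal then maximal | Compound dosing: Single concentration per test compound | Signal: Fluo4 Ca2+ flux fluorescence | Evaluation: Per-well B score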
TRPC4 act: activators of mouse TRPC4 channel; Q9QUQ5; HEK293 TRPC4beta/mu-opioid, Fluo4 calcium fluorescence; active compounds read high; B-score at 10 µM; actives 0.49% (n = 310,000);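 active = B-score above 5 SD of library B-scores, and initial fluorescence ratio not above library mean plus 5 SD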;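 also: positive B-score marks a calcium rise read as TRPC4 activation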
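Material: TRPC4beta and mu-opioid receptor HEK293 stable cells | Incubation: 45 min room-temperature Fluo4 loading, 110 s read | Detection: Kinetic Fluo4 calcium fluorescence | Measure: Integrated baseline-normalised fluorescence ratio, converted to per-well B score | Benchmarks: Low control buffer alone, high control maximal DAMGO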
TRPC4 sel inh 2: second check of whether TRPC6 inhibitors also affect mouse TRPC4; actives 42% (n = 920); shares compounds with TRPC6 inh; inhibition, % at 10 µM; HEK293 TRPC4/MOR, membrane potential dye fluorescence; channel activated by saturating DAMGO dose;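 active = compounds whose fluorescence signal differed from control wells by over 3 SD, either direction, in both duplicate plates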
TRPC4 spec: selectivity of TRPC6 inhibitors: effect on mouse TRPC4; shares compounds with TRPC6 inh; activity change, negative = inhibition, % at 10 µM; HEK293 TRPC4/mu-opioid, membrane potential fluorescence; actives 61% (n = 920);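 active = rise or fall in signal beyond 3 SD of buffer-only wells in both replicate plates, either sign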;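 also: integrated kinetic ratio of fluorescence range over baseline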
HEK293 MPD ctr 2-1: parental HEK293 nonspecific activity of TRPC6 inhibitors, second screen; parental HEK293 membrane potential dye fluorescence; maximal acetylcholine challenge after compound addition; actives 31% (n = 920); shares compounds with TRPC6 inh; signal change vs control, % at 10 µM;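 active = membrane potential signal moving either way by over 3 SD of the maximum-effect control, in both duplicate plates, meaning non-specific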
HEK293 MPD ctr-1: checks TRPC6 inhibitor effects in parental HEK293 cells; shares compounds with TRPC6 inh; parental HEK293 membrane potential dye fluorescence; membrane potential signal change, % at 10 µM; actives 60% (n = 920);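 active = membrane potential signal shifting up or down by more than 3 SD of buffer-only wells, on both duplicate plates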
HEK293 MPD ctr-2: parental HEK293 nonspecific activity of TRPC6 modulators. AID 488924. membrane potential dye fluorescence. membrane potential signal change, % at 10 µM. actives 51% (n = 2,400). shares compounds with TRPC6 inh;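 active = membrane potential signal moves up or down beyond 5 SD from buffer-only wells, on both duplicate plates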
HEK293 MPD ctr 2-2: second counter-screen for TRPC6 modulators: effect in parental HEK293 cells. shares compounds with TRPC6 inh. membrane potential dye fluorescence; after compound, maximal acetylcholine stimulation. inhibition, % at 10 µM. actives 14% (n = 2,400);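 active = membrane potential signal drops by more than 5 SD from the mean control signal, in both duplicate plates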;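 also: plate controls were acetylcholine ECmax control wells for no effect and buffer only wells for full effect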
TRPC4/MOR mod: mouse TRPC4 off-target activity of TRPC6 modulators. shares compounds with TRPC6 inh. HEK293 TRPC4/mu-opioid, membrane potential fluorescence. percent change from control (negative = decrease, positive = increase), % at 10 µM. actives 69% (n = 2,400);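 active = membrane potential signal moved up or down beyond 5 SD of buffer control wells, in both duplicate plates, actives on both sides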;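 also: plate controls were assay buffer wells for no effect and DAMGO maximal-effect wells for full effect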
TRPC4 ctr inh 2: mouse TRPC4 off-target activity of TRPC6 modulators, second screen. inhibition, % at 10 µM. actives 55% (n = 2,400). AID 488928. HEK293 TRPC4/mu-opioid, membrane potential dye fluorescence; stimulated with maximal-effect DAMGO. shares compounds with TRPC6 inh;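 active = drop in membrane potential signal beyond 5 SD of the control wells in both duplicate plates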;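 also: TRPC4 counter screen for TRPC6 hits run under conditions tuned for TRPC6 not TRPC4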
TRPC6 inh conf: confirmation of mouse TRPC6 inhibitors. shares compounds with TRPC6 inh. HEK293-TRPC6, membrane potential dye, ACh-evoked depolarization. inhibition, % at 10 µM. actives 43% (n = 3,300);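 active = fluorescence ratio falls more than 5 SD below the full-stimulation control mean, in both duplicate runs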;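 also: integrated fluorescence ratio of peak minus minimum over baseline after agonist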
TRPC6 act conf: confirmation of mouse TRPC6 activators. actives 11% (n = 2,800). activation, % at 10 µM. HEK293-TRPC6 membrane potential dye fluorescence, FDSS. shares compounds with TRPC6 inh;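 active = ratio signal rise beyond 5 SD above unstimulated control wells' mean, seen in both duplicate runs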;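 also: plate controls were buffer EC0 wells for no effect and acetylcholine ECmax response for full effect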
Active calls of the source: *; i = inactive; . = not tested or not shown.

SMILES	TRPC6 inh	TRPC6 activator	TRPC4 PAM	TRPC4 inh	TRPC4 act	HEK293 MPD ctr-2	HEK293 MPD ctr 2-2	TRPC4/MOR mod	TRPC4 ctr inh 2	TRPC6 inh conf	TRPC6 act conf	others
COc1ccc(C2N(c3ccccc3)C(=S)N3CCCN23)cc1 (stereo not given)	i	i	i	i	i	.	.	.	.	.	.
CC(=O)NNC(=S)NC(=O)C(c1ccccc1)c1ccccc1	i	i	i	i	i	.	.	.	.	.	.
CN(CC#CC(O)(c1ccccc1)c1ccccc1)C(C)(C)C	-8.9*	i	i	i	i	.	.	.	.	74%*	.	TRPC4 sel inh 2=i;TRPC4 spec=6.1%*;HEK293 MPD ctr 2-1=-16%*;HEK293 MPD ctr-1=8.8%*
O=C(COC(=O)CCNS(=O)(=O)c1ccccc1)NC(=O)c1ccccc1	i	i	i	i	i	.	.	.	.	.	.
COc1ccccc1NC(=O)c1coc(=O)c(Br)c1	i	i	i	i	i	.	.	.	.	.	.
CC(C)c1cc(C(=O)N2CCCC(Nc3ccc(F)cc3)C2)nc(N)n1 (stereo not given)	-5.9*	i	i	i	i	i	i	i	i	i	i
CCCCN(C)C1=Nc2cccc3cccc1c23	-7.5*	i	i	i	i	-194%*	i	-42%*	69%*	56%*	i
Cc1ccc(-c2csc(NC(=O)/C=C/c3ccco3)c2C(=O)O)cc1	-5.2*	i	i	i	i	i	i	i	i	i	i
O=C1/C(=C/c2ccccc2)SC(=S)N1N1C(=O)C2CC2C1=O (stereo not given)	-8.8*	i	i	i	i	.	.	.	.	i	i	TRPC4 sel inh 2=i;TRPC4 spec=i;HEK293 MPD ctr 2-1=i;HEK293 MPD ctr-1=i
O=C1O/C(=C/C(=O)N2CCOCC2)c2ccccc21	i	i	i	i	i	.	.	.	.	.	.
COC(=O)c1ccc(CN2CCN(CCC(C)C)C(CCO)C2)cc1 (stereo not given)	-5.2*	i	i	i	i	99%*	i	10%*	i	i	.
O=C(Cc1ccc(Cl)cc1)Nc1ccccc1C(=O)N1CCCCC1	i	i	i	i	i	.	.	.	.	.	.
O=C(CSc1cccc[n+]1[O-])NN(c1ccccc1)c1ccccc1	i	i	i	i	i	.	.	.	.	.	.
